MEKK3 PB1 HTS: raises or lowers MEK5 binding to the human MEKK3 PB1 domain; Q99759; bead-based flow cytometry, Alexa488-MEK5 binding to MEKK3; actives lie on both sides; 0 = blocked by unlabeled MEK5, 100 = vehicle; binding response (% of control), % at 10 µM; hit rate 1.4% among 290,000; AID 1529;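 active = binding response more than 3 SD above or below the average of its plate-row segment, actives on both sides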;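 note: Alexa488 bead fluorescence after subtracting the streptavidin-only scavenger bead signal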
Target sequence (Q99759 whole entry, looked up, the tested form may be a part): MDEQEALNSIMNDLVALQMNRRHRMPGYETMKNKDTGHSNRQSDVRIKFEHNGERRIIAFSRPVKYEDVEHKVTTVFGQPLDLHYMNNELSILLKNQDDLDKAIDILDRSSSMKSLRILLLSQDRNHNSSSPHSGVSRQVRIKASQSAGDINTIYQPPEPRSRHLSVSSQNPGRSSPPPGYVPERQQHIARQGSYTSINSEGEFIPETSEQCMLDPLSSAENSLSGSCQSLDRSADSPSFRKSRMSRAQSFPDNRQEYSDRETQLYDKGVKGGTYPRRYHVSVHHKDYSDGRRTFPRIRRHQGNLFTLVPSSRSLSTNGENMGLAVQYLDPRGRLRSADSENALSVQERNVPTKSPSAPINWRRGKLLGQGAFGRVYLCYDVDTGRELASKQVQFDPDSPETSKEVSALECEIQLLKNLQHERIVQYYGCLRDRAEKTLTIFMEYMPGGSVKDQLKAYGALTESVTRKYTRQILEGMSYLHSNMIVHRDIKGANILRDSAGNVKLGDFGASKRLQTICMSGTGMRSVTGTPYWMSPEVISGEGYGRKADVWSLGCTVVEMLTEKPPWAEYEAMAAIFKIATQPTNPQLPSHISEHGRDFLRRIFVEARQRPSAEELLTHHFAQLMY
MEKK2mut PB1 HTS: signal of MEK5 binding to mutant human MEKK2 PB1 domain. percent response, % at 10 µM. AID 1530. hit rate 0.35% among 290,000. bead flow cytometry, Alexa488-MEK5 binding to MEKK2 mutant; in the data active = percent response above about 24%, passing the limit was not always enough
MEKK2 WT-MEK5: raises or lowers MEK5 binding to wildtype human MEKK2 PB1 domain; Q9Y2U5; hit rate 1.1% among 290,000; AID 1531; bead flow cytometry, Alexa488-MEK5 binding to MEKK2 WT; actives lie on both sides; binding response (% of control), % at 10 µM; in the data active = binding response below about 67% or above about 130%
Lipid droplet: modulators of hepatic lipid droplet formation; hit rate 0.4% among 240,000; inhibition, % at 6.5 µM; AML12 mouse hepatocytes, oleate lipid droplets, BODIPY imaging;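 active = lipid droplet intensity inhibited by at least 50%, with more than 500 cells counted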
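Technique: fluorescence imaging, 20x objective, two fields per well / Assay system: AML12 hepatocytes (mouse) / Measure: % inhibition of lipid droplet signal / Doses: 6.5 µM single-point dosing / Incubation: overnight exposure / Reagent: 100 µM oleic acid challenge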
MEKK2wt confirm: raises or lowers MEK5 binding to wildtype human MEKK2, retest; shares compounds with MEKK3 PB1 HTS; bead flow cytometry, Alexa488-MEK5 binding to MEKK2 WT; actives lie on both sides; binding response (% of control), % at 10 µM; hit rate 2.4% among 5,900; in the data active = binding response below about 16% or above about 210%; inactive = in between
MEKK2mut-MEK5: signal of MEK5 binding to mutant human MEKK2, retest; bead flow cytometry, Alexa488-MEK5 binding to MEKK2 mutant; hit rate 2% among 5,900; percent response, % at 10 µM; shares compounds with MEKK3 PB1 HTS; in the data active = percent response mostly above about 71%, no sharp cut-off; inactive = mostly below about 38%;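 note: higher means compound restores mutant binding toward wildtype level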
MEKK3 confirm: MEKK3-MEK5 PB1 inhibition, single concentration confirmation. bead flow cytometry, Alexa488-MEK5 binding to MEKK3; stronger effect = lower value. hit rate 1.8% among 5,900. shares compounds with MEKK3 PB1 HTS. binding response (% of control), % at 10 µM. AID 1894;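 active = binding response below 72% of control, or above a set upper limit, though filed actives all read lower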;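 note: 100% = DMSO only wells and 0% = binding blocked by excess unlabeled MEK5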
* marks the source's active call; other numbers are inactive results; . = no result given; [ ] = dose if it differs, or a comment. Rows were chosen to be rich in hits. Some 2.6% of all compounds tested hit in one or more screens of this group.

SMILES	MEKK3 PB1 HTS	MEKK2mut PB1 HTS	MEKK2 WT-MEK5	Lipid droplet	MEKK2wt confirm	MEKK2mut-MEK5	MEKK3 confirm
CNCCc1c[nH]c2ccccc12	111.0	3.0	106.0	1.7	.	.	.
COc1ccc(C(CNC(=O)c2ccc3c(c2)CCC3)N(C)C)cc1 (stereo not drawn)	100.0	7.0	100.0	-24.7	.	.	.
CN1C2CCC1CC(=NO)C2	108.0	5.0	92.0	1.3	.	.	.
C=CCN1C(=O)/C(=C/c2cc(C)n(-c3ccccn3)c2C)C(=O)NC1=S	94.0	-2.0	61.0*[inhibitor]	1.4	96.0	-2.0	100.0
CC(C)(C)n1cc(C(=O)c2ccc3ccccc3c2O)cn1	129.0*	-2.0	100.0	-4.3	103.0	-1.0	100.0
CN1c2ccc([N+](=O)[O-])cc2CC2(C(=O)NC(=O)NC2=O)C1c1ccccc1 (stereo not drawn)	134.0*	3.0	104.0	-0.5	96.0	-1.0	99.0
Cn1cccc1/C=C1/C(=O)NC(=O)N(Cc2ccc(F)cc2)C1=O	101.0	0.0	93.0	-11.1	.	.	.
CCOc1ccccc1CN1C2CCC1CC(c1ccc(C)cc1)C2 (stereo not drawn)	102.0	6.0	110.0	-17.3	.	.	.
c1ccc(CCCN2CCN(CCOC(c3ccccc3)c3ccccc3)CC2)cc1	108.0	8.0	162.0*	.	130.0	27.0	103.0
Cn1cccc1/C=C1/C(=O)NC(=S)N(Cc2ccc(F)cc2)C1=O	88.0	-19.0	56.0*[inhibitor]	-3.6	98.0	0.0	98.0
O=C1NC(=O)C(=Cc2coc3ccccc3c2=O)C(=O)N1	121.0	184.0*	282.0*	27.2	99.0	-2.0	103.0
CCN(CC)C(=O)c1ccc2c(c1)C1C=CCC1C(C(=O)O)N2 (stereo not drawn)	91.0	-3.0	89.0	-1.2	.	.	.
O=[N+]([O-])NC1=NCCN1Cc1ccc(Cl)nc1	100.0	2.0	104.0	-53.3	.	.	.
Fc1ccc(C(OCCN2CCN(CCCc3ccccc3)CC2)c2ccc(F)cc2)cc1	112.0	26.0*	235.0*	.	187.0	41.0	109.0
COc1c(/C=C2/C(=O)NC(=O)N(C)C2=O)c(CCN(C)C(=O)c2ccccc2)cc2c1OCO2	100.0	0.0	99.0	.	.	.	.
CCc1ccc(NP(=O)(Oc2ccccc2F)Oc2ccccc2F)cc1	1.0*[inhibitor]	-27.0	-3.0*[inhibitor]	-27.6	100.0	-7.0	102.0
Cc1ccc(NP(=O)(Oc2ccccc2F)Oc2ccccc2F)cc1	101.0	2.0	97.0	.	.	.	.
C=C1[C@@H](OC(C)=O)[C@]23C[C@@H]1[C@@H](OC(C)=O)CC2[C@]12C4C[C@H]3[C@H]1N(CC)C[C@]4(C)CC[C@@H]2O (stereo partly drawn)	96.0	1.0	100.0	.	.	.	.
Cc1cc(C=C2C(=O)N(C)C(=S)N(C)C2=O)c(C)n1C1CCCC1	84.0	-13.0	55.0*[inhibitor]	-2.4	98.0	-1.0	101.0
CN(C)CCN=Cc1c(O)n(-c2cccc(C(F)(F)F)c2)c(=O)[nH]c1=O	2.0*[inhibitor]	-20.0	-2.0*[inhibitor]	11.7	98.0	4.0	101.0
COc1cc(N2CCOCC2)ccc1/C=C1\C(=O)NC(=O)N(C2CCCCC2)C1=O	130.0*	-1.0	105.0	5.2	96.0	-1.0	98.0
N#CC(C#N)=C(N)c1cccnc1	46.0*[inhibitor]	-45.0	57.0	-9.9	98.0	-6.0	97.0
CCC(N)Cc1c[nH]c2ccccc12 (stereo not drawn)	64.0*[inhibitor]	-7.0	74.0	18.0	103.0	2.0	100.0
Fc1ccc(C(OCCN2CCCC2)c2ccc(F)cc2)cc1	99.0	-1.0	107.0	-7.7	.	.	.
Cc1ccc(Oc2cc(NN3CCCCC3)c([N+](=O)[O-])cc2[N+](=O)[O-])c([N+](=O)[O-])c1	103.0	3.0	98.0	-0.2	.	.	.
CCc1ccccc1NC(=O)N1C[C@H]2C[C@@H](C1)c1cccc(=O)n1C2	97.0	1.0	99.0	-1.5	.	.	.
CCOc1ccc(-n2c(O)c(C=NCCN(CC)CC)c(=O)[nH]c2=O)cc1	84.0	-7.0	80.0	10.2	.	.	.

Bioassay records as filed in PubChem.
